Data set [1] concerns Mus musculus. Briefly: Compound was tested for percent cures (60-day survivors) in mice at 10 mg/kg. The data set is classed as functional. The procedure, abridged: (§1)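 L1210 leukemia was passaged in donor CD2F1 mice. Each recipient mouse received 10⁵ cells. Drug was given ip in 100% DMSO once daily for 6 days, starting 24 h after implantation, at 5–20 mg/kg. Groups were 5–10 mice, with vehicle controls. %T/C = mean survival treated/control × 100, excluding cures. Cures = 60-day survivors. Body-weight change during therapy was taken as toxicity.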

Data set [2] is described as follows: Relative rate of decomposition is the rate of decomposition of acyl compound to that of rate of decomposition of compound. The data set is classed as ADME. In outline:
(§2)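 Decomposition was followed at 37 °C, pH 7.4, by phenol red (20 mg/L) acidification at 560 nm in 1 mM potassium phosphate. Drug was at 1 mM final, added from a DMSO stock. Rates were calculated as 3 H⁺ per mol for acyl compounds, calibrated with HCl standards. The relative rate is the acyl compound rate divided by the reference tris(sulfonyl) rate.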

Data set [3] can be described thus: Relative rate of decomposition is the rate of decomposition in the presence of 2% serum/rate of hydrolysis in buffer alone. The data set is classed as ADME. The procedure, abridged:
(§3)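 Hydrolysis was followed by phenol red acidification (560 nm) at pH 7.4, 37 °C, in weak phosphate buffer containing 2% CD-1 mouse serum. Serum came from female CD-1 mice bled by cardiac puncture: blood from 3 mice was pooled, clotted 30 min at 37 °C, centrifuged, and kept on ice ≤6 h. HCl calibration was done in the serum mixture. The relative rate is the serum rate divided by the buffer rate.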

Data set [4] concerns L1210. Briefly: Average percent change in body weight against L1210 leukemia in mice at 10 mg/kg. Type of data set: functional, Mus musculus. In outline: (§4)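 L1210 leukemia, 10⁵ cells ip per recipient mouse (cells from ip passage in CD₂F₁ donors plus culture). Drug ip in 100% DMSO, ≤0.025 mL, once daily ×6 starting 24 h after implantation; groups of 5 mice (5–10 per group per footnote). Toxicity read-out: average percent change in body weight from onset to termination of therapy; vehicle-treated tumor-bearing controls included.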

Data set [5] can be described thus: Initial rate of decomposition (1 mM) in 1 mM potassium phosphate buffer. The data set is classed as ADME. The note with it: 1000 µM. The procedure, abridged:
as §2

Data set [6] is described as follows: Rate of decomposition in presence of CD-1 mouse serum. The data set is classed as ADME. The procedure, abridged: as §3
A short description of data set [7]: Relative rate of decomposition is the rate of decomposition in the presence of 10 mMGSH/rate of decomposition in buffer alone. The data set is classed as ADME. The procedure, abridged:
(§5)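 Phenol red acidification (560 nm) was run in 1 mM potassium phosphate, pH 7.4, 37 °C, with 10 mM GSH added and 1 mM drug. Rates assumed 2 H⁺ released per mol during GSH-initiated decomposition. HCl calibration was done in the GSH-containing mixture. The relative rate is the GSH rate divided by the buffer-alone rate.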

Data set [8] can be described thus: Rate of decomposition in presence of 10 mM glutathione (GSH). Type of data set: ADME. The procedure, abridged: as §5
Data set [9] deals with L1210. Description: Average percent change in body weight against L1210 leukemia in mice at 20 mg/kg. The data set is classed as functional, Mus musculus. The procedure, abridged:
as §4

Data set [10] concerns Mus musculus. Briefly: Compound was tested for percent cures (60-day survivors) in mice at 20 mg/kg. The data set is classed as functional. In outline:
as §1

For data set [11], the system named is Mus musculus. Briefly: Average survival time of treated/control mice X 100 was determined at 20 mg/kg. The data set is classed as functional. The procedure, abridged:
as §1

In data set [12] the test system is Mus musculus. Description: Average survival time of treated/control mice X 100 was determined at 10 mg/kg. The data set is classed as functional. The procedure, abridged: as §1
The test system of data set [13] is Mus musculus. Description: Compound was tested for percent cures (60-day survivors) in mice at 60 mg/kg. The data set is classed as functional.
Data set [14] concerns L1210. Briefly: Average percent change in body weight against L1210 leukemia in mice at 60 mg/kg. Type of data set: functional, Mus musculus.
Data set [15] has as its system M5076. Description: Optimal Antitumor Effect was expressed as % T/C against M5076, sc leukemia in mice (i.v.) 20 mg/kg. Type of data set: functional, Mus musculus. The note with it: route intravenous. In outline: (§6)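 M5076 reticulum cell sarcoma sc in C57BL/6 mice (fragment passage); drug iv in 10% DMSO in saline, 0.01 mL/g, every other day ×5 from day 1; eight mice/group. %T/C from median survival ratio; T − C = difference in median days for treated vs untreated tumors to reach 1 g.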

For data set [16], the system named is M5076. Briefly: Optimal Antitumor Effect was expressed as T-C against M5076, sc leukemia in mice (i.v.) 40 mg/kg. To be noted: route intravenous. The data set is classed as functional, Mus musculus. The procedure, abridged: as §6
For data set [17], the system named is M109. Briefly: Optimal Antitumor Effect was expressed as % T/C against M109, sc leukemia in mice (i.v.) 32 mg/kg. The data set is classed as functional, Mus musculus. To be noted: route intravenous.
Data set [18] deals with M109. Briefly: Optimal Antitumor Effect was expressed as % T/C against M109, sc leukemia in mice (i.v.) 30 mg/kg. Type of data set: functional, Mus musculus. The note with it: route intravenous. The procedure, abridged: (§7)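 M109 lung carcinoma implanted sc (fragments passaged in Balb/c mice); drug iv in 10% DMSO in saline, 0.01 mL/g, every third day ×4 starting day 1. Eight mice/group, ≥3 dose levels. Read-outs: %T/C from median survival, and T − C = difference in median days for treated vs untreated tumors to reach 1 g (1 mm³ = 1 mg).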

In data set [19] the test system is Mus musculus. Briefly: Compound was tested for percent cures (60-day survivors) in mice at 7.5 mg/kg. The data set is classed as functional. In outline:
as §1

A further data set deals with B16. Briefly: Optimal Antitumor Effect was expressed as T-C against B16 i.d. leukemia in mice (i.p.) 100 mg/kg. To be noted: route intraperitoneal. The data set is classed as functional, Mus musculus.
Data set [20] has as its system Mus musculus. Description: Average survival time of treated/control mice X 100 was determined at 7.5 mg/kg. Type of data set: functional. The procedure, abridged:
as §1

Data set [21] has as its system M109. Briefly: Optimal Antitumor Effect was expressed as T-C against M109, sc leukemia in mice (i.v.) 48 mg/kg. Type of data set: functional, Mus musculus. To be noted: route intravenous.
A further data set has as its system P388. Description: Optimal Antitumor Effect was expressed as cures/total against P388, ip, leukemia in mice (i.p.) 200 mg/kg; 3/6. The data set is classed as functional, Mus musculus. The note with it: route intraperitoneal.
Data set [22] has as its system M109. Description: Optimal Antitumor Effect was expressed as T-C against M109, sc leukemia in mice (i.v.) 30 mg/kg. Type of data set: functional, Mus musculus. To be noted: route intravenous. In outline: as §7
The subject of data set [23] is M109. Briefly: Optimal Antitumor Effect was expressed as % T/C against M109, sc leukemia in mice (i.v.) 60 mg/kg. Type of data set: functional, Mus musculus. To be noted: route intravenous. In outline:
as §7

The subject of data set [24] is L1210. Briefly: Average percent change in body weight against L1210 leukemia in mice at 7.5 mg/kg. The data set is classed as functional, Mus musculus. The procedure, abridged: as §4
The test system of data set [25] is M109. Description: Optimal Antitumor Effect was expressed as % T/C against M109, ip leukemia in mice (i.p.) 60 mg/kg. The data set is classed as functional, Mus musculus. To be noted: route intraperitoneal. The procedure, abridged:
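M109 lung carcinoma ip in Balb/c-passaged line; drug ip every third day ×4 from day 1, as fine suspension in 10% DMSO in carboxymethylcellulose with Tween 80 (0.5 mL). Eight mice/group, ≥3 dose levels. %T/C = median survival treated/control ×100; deaths before day 10 counted as toxic.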

For data set [26], the system named is M5076. Briefly: Optimal Antitumor Effect was expressed as % T-C against M5076, sc leukemia in mice (i.v.) 36 mg/kg. Type of data set: functional, Mus musculus. To be noted: route intravenous. The procedure, abridged:
(§8)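 Second M5076 sc experiment in C57BL/6 mice: drug iv in 100% DMSO, fixed 10 μL, every other day ×5 from day 1; eight mice/group. Outputs: %T/C (median survival ratio) and T − C growth delay to 1 g tumor, treated minus control.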

Data set [27] concerns M109. Description: Optimal Antitumor Effect was expressed as T-C against M109, sc leukemia in mice (i.v.) 60 mg/kg. Type of data set: functional, Mus musculus. The note with it: route intravenous. The procedure, abridged:
as §7

Data set [28] relates to M5076. Briefly: Optimal Antitumor Effect was expressed as % T/C against M5076, sc leukemia in mice (i.v.) 36 mg/kg. The note with it: route intravenous. Type of data set: functional, Mus musculus. The procedure, abridged: as §8

Some results are limits rather than exact numbers.

In turn, `COCC(=O)N(N(CCCl)S(C)(=O)=O)S(C)(=O)=O` gave a Cures with Mus musculus [1] of 100%. For the same molecule, the Relative rate of decomposition in data set [2] stood at 0.3; in [3], 3; in data set [7] it was 50.6. In the data set with L1210 [4], the Body weight is -8.4%. Also, the values for the Rate of decomposition in data set [5], in data set [6] and in [8] were 2.9 (nM of drug) min-1 ml-1, 8.57 (nM of drug) min-1 ml-1 and 147 (nM of drug) min-1 ml-1, respectively.
A word on the T/C: it is the ratio of treated to control. Regarding `CS(=O)(=O)N(CCCl)N(C(=O)c1ccccc1)S(C)(=O)=O`, the Body weight in the data set on L1210 [9] was -7.7%. In the data set with Mus musculus [10], this molecule had a Cures of 20%. The figures for the Relative rate of decomposition in data set [2], in data set [3] and in [7] were 0.11, 7.7 and 223, respectively. Besides, the figures for the Rate of decomposition in data set [5], in data set [6] and in data set [8] were 1.02 (nM of drug) min-1 ml-1, 7.86 (nM of drug) min-1 ml-1 and 227 (nM of drug) min-1 ml-1, respectively. In the data set on Mus musculus [11], the T/C is on record as 160%.
Take `CC(C)(C)C(=O)N(N(CCCl)S(C)(=O)=O)S(C)(=O)=O`: the Body weight in the data set on L1210 [9] came to 0%. In the data set on Mus musculus [10], this molecule gave a Cures of 60%. The values for the Rate of decomposition result in [5], in [6] and in data set [8] were “<= 0.1 (nM of drug) min-1 ml-1”, 0.78 (nM of drug) min-1 ml-1 and 11 (nM of drug) min-1 ml-1, respectively. The same molecule showed a T/C in the data set with Mus musculus [11] of 302%.
In the data set on Mus musculus [1], `CCC(=O)N(N(CCCl)S(C)(=O)=O)S(C)(=O)=O` had a Cures of 90%. Besides, in the data set with L1210 [4], the Body weight was -6.4%. The Rate of decomposition result in data set [5] is reported as “<= 0.1 (nM of drug) min-1 ml-1”; in data set [6], 0.45 (nM of drug) min-1 ml-1; in [8], 12.8 (nM of drug) min-1 ml-1. Besides, in the data set with Mus musculus [12], the T/C is 217%.
Regarding `CCCC(=O)N(N(CCCl)S(C)(=O)=O)S(C)(=O)=O`, the Cures with Mus musculus [1] is listed as 20%. For the same molecule, the Body weight in the data set with L1210 [4] was 0%. For the same molecule, the Rate of decomposition result in data set [5] is listed as “<= 0.1 (nM of drug) min-1 ml-1”; in data set [6] it was 0.34 (nM of drug) min-1 ml-1; in data set [8] it was 10.3 (nM of drug) min-1 ml-1. Also, the T/C in the data set on Mus musculus [12] is 207%.
`CS(=O)(=O)N(CCCl)N(S(C)(=O)=O)S(C)(=O)=O` came in with a Cures in the data set on Mus musculus [13] of 100%. In data set [2], this molecule came in with a Relative rate of decomposition of 1. For the same molecule, the Rate of decomposition in [5] is recorded as 9.58 (nM of drug) min-1 ml-1. Also, the Body weight in the data set with L1210 [14] is -7.2%.
For the molecule `CC(=O)N(N(CCCl)S(C)(=O)=O)S(C)(=O)=O`, the T/C with M5076 [15] was 156%; in the data set on M109 [17], 136%; with M109 [18] it was 128%; in the data set on Mus musculus [20], 341%; with M109 [23], 133%; in the data set on M109 [25], 231%. Moreover, the T/C in the data set on M5076 [28] stood at 122%. Also, the T-C in the data set on M5076 [16] was 18.3 days; in the data set with B16, 12 days; in the data set on M109 [21], 14.5 days; in the data set with M109 [22] it was 10.5 days; with M5076 [26], 20.8 days; with M109 [27], 3 days. In the data set with Mus musculus [19], the Cures is on record as 80%. Besides, the “Relative rate of decomposition” value in [2] is 0.03 (nM of drug) min-1 ml-1; in data set [3], 3.7; in data set [7] it was 60.3. The values for the Rate of decomposition in data set [5], in data set [6] and in data set [8] were 0.24 (nM of drug) min-1 ml-1, 0.89 (nM of drug) min-1 ml-1 and 14.5 (nM of drug) min-1 ml-1, respectively. For the same molecule, the Cures/total with P388 is reported as 3. In addition, the Body weight with L1210 [24] worked out at 1%.
